Common to all, as to type: cell-based
For experiment [1], the target named is T1, Protein cereblon/Apoptosis regulator Bcl-2 (Homo sapiens, UniProt P10415+Q96SW2). In words: Induction of CRBN-mediated Bcl-2 degradation in human HeLa cells assessed as relative abundance at 10 uM measured at 24 hrs by Western blot analysis (reference value: 1). In outline: (§1)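 HeLa cells in DMEM with 10% FBS, exposed to 10 µM compound over a 0–24 h time course. Mcl-1 and Bcl-2 detected by immunoblot (NP-40 lysis, BCA-equalized SDS-PAGE, PVDF, ECL) and quantified relative to DMSO control; mean ± s.d., n=3 independent samples.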
T1 sequence (P10415 whole entry, looked up): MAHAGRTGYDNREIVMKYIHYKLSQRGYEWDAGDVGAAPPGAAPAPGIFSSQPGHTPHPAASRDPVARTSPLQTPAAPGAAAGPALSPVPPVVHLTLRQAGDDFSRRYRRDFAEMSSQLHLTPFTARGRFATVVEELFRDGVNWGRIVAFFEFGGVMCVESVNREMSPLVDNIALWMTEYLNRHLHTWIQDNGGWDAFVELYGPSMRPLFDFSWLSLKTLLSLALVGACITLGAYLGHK
T1 sequence (Q96SW2 whole entry, looked up): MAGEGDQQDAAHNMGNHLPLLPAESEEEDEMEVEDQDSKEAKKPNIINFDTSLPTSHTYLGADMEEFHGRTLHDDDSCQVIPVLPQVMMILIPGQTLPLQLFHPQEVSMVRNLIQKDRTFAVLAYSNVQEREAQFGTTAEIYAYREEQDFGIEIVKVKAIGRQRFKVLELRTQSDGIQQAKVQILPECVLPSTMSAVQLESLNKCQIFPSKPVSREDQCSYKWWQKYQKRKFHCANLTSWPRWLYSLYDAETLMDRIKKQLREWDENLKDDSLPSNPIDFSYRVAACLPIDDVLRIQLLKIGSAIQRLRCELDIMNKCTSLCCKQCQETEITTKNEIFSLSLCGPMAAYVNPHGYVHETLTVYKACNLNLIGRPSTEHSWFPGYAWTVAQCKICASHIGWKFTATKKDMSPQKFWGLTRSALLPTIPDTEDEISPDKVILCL
On the technique in general: In western blotting, separated proteins are transferred to a membrane and probed.

For experiment [2], the target named is T1, Protein cereblon/Apoptosis regulator Bcl-2. Nature of the experiment: Induction of CRBN-mediated Bcl-2 degradation in human HeLa cells assessed as relative abundance at 0.3 uM after 12 hrs by Western blot analysis (reference value: 1).
Experiment [3] addresses T2, Protein cereblon/Induced myeloid leukemia cell differentiation protein Mcl-1 (Homo sapiens, UniProt Q07820+Q96SW2). Nature of the experiment: Induction of CRBN-mediated Mcl-1 degradation in human HeLa cells assessed as relative abundance at 10 uM measured at 24 hrs by Western blot analysis (reference value: 1). In outline:
as §1
Target sequence in this assay (Q07820 whole entry, looked up): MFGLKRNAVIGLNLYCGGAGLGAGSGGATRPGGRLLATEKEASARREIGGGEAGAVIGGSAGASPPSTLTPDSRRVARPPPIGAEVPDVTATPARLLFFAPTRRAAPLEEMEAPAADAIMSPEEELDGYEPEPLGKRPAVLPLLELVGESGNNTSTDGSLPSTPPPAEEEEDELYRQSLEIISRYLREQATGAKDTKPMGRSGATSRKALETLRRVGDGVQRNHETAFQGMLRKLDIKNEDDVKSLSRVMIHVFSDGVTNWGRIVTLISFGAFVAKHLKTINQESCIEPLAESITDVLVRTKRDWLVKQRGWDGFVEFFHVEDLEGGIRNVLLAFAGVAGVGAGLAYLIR
Target sequence in this assay (Q96SW2 whole entry, looked up): as the sequence (Q96SW2 whole entry, looked up) above

Experiment [4] has as its target T2, Protein cereblon/Induced myeloid leukemia cell differentiation protein Mcl-1. Nature of the experiment: Induction of CRBN-mediated Mcl-1 degradation in human HeLa cells assessed as relative abundance at 0.3 uM after 12 hrs by Western blot analysis (reference value: 1).
Target sequence in this assay (Q07820 whole entry, looked up): as the sequence (Q07820 whole entry, looked up) above
Target sequence in this assay (Q96SW2 whole entry, looked up): as the sequence (Q96SW2 whole entry, looked up) above
Experiment [5] shares this target. In words: Induction of CRBN-mediated Mcl-1 degradation in human HeLa cells assessed as relative abundance at 10 uM measured at 2 hrs by Western blot analysis (reference value: 1). The procedure, abridged: as §1
Target sequence in this assay (Q07820 whole entry, looked up): as the sequence (Q07820 whole entry, looked up) above
Target sequence in this assay (Q96SW2 whole entry, looked up): as the sequence (Q96SW2 whole entry, looked up) above
For experiment [6] the target is unchanged. Nature of the experiment: Induction of CRBN-mediated Mcl-1 degradation in human K562 cells incubated for 12 hrs by Western blot analysis. In outline:
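K562 cells kept in RPMI1640 with 10% FBS at 37 °C, 5% CO2. After compound treatment, cells lysed in NP-40 buffer with protease inhibitors. Equal protein run on SDS-PAGE, then immunoblotted; protein levels quantified from the blots.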
Target sequence in this assay (Q07820 whole entry, looked up): as the sequence (Q07820 whole entry, looked up) above
Target sequence in this assay (Q96SW2 whole entry, looked up): as the sequence (Q96SW2 whole entry, looked up) above

Experiment [7] has as its target T1, Protein cereblon/Apoptosis regulator Bcl-2. In words: Induction of CRBN-mediated Bcl-2 degradation in human HeLa cells assessed as relative abundance at 10 uM measured at 2 hrs by Western blot analysis (reference value: 1). The procedure, abridged: as §1
The target is the same in experiment [8]. In words: Induction of CRBN-mediated Bcl-2 degradation in human HeLa cells assessed as relative abundance at 0.1 uM after 12 hrs by Western blot analysis (reference value: 1).
For experiment [9] the target is unchanged. Nature of the experiment: Induction of CRBN-mediated Bcl-2 degradation in human HeLa cells assessed as relative abundance at 1 uM after 12 hrs by Western blot analysis (reference value: 1).
In experiment [10] the target is T2, Protein cereblon/Induced myeloid leukemia cell differentiation protein Mcl-1. Nature of the experiment: Induction of CRBN-mediated Mcl-1 degradation in human HeLa cells assessed as relative abundance at 1 uM after 12 hrs by Western blot analysis (reference value: 1).
Target sequence in this assay (Q07820 whole entry, looked up): as the sequence (Q07820 whole entry, looked up) above
Target sequence in this assay (Q96SW2 whole entry, looked up): as the sequence (Q96SW2 whole entry, looked up) above
Experiment [11] shares this target. In words: Induction of CRBN-mediated Mcl-1 degradation in human HeLa cells assessed as Mcl-1 removal activity measured at 12 hrs by Western blot analysis.
Target sequence in this assay (Q07820 whole entry): as the sequence (Q07820 whole entry, looked up) above
Target sequence in this assay (Q96SW2 whole entry): as the sequence (Q96SW2 whole entry, looked up) above
The target is the same in experiment [12]. In words: Induction of CRBN-mediated Mcl-1 degradation in human HeLa cells assessed as relative abundance at 10 uM measured at 16 hrs by Western blot analysis (reference value: 1). In outline:
as §1
Target sequence in this assay (Q07820 whole entry, looked up): as the sequence (Q07820 whole entry, looked up) above
Target sequence in this assay (Q96SW2 whole entry, looked up): as the sequence (Q96SW2 whole entry, looked up) above

The target is the same in experiment [13]. Nature of the experiment: Induction of CRBN-mediated Mcl-1 degradation in human HeLa cells assessed as relative abundance at 10 uM measured at 4 hrs by Western blot analysis (reference value: 1). The procedure, abridged:
as §1

For experiment [14] the target is unchanged. In words: Induction of CRBN-mediated Mcl-1 degradation in human HeLa cells assessed as relative abundance at 10 uM measured at 8 hrs by Western blot analysis (reference value: 1). In outline:
as §1

Experiment [15] has the same target. In words: Induction of CRBN-mediated Mcl-1 degradation in human HeLa cells assessed as relative abundance at 10 uM measured at 20 hrs by Western blot analysis (reference value: 1). In outline: as §1
Experiment [16] addresses T1, Protein cereblon/Apoptosis regulator Bcl-2. In words: Induction of CRBN-mediated Bcl-2 degradation in human HeLa cells assessed as relative abundance at 10 uM after 12 hrs by Western blot analysis (reference value: 1).
The target is the same in experiment [17]. Nature of the experiment: Induction of CRBN-mediated Bcl-2 degradation in human HeLa cells assessed as relative abundance at 10 uM measured at 16 hrs by Western blot analysis (reference value: 1). The procedure, abridged: as §1
Experiment [18] addresses T2, Protein cereblon/Induced myeloid leukemia cell differentiation protein Mcl-1. In words: Induction of CRBN-mediated Mcl-1 degradation in human HeLa cells assessed as relative abundance at 3 uM after 12 hrs by Western blot analysis (reference value: 1).
Experiment [19] has the same target. Nature of the experiment: Induction of CRBN-mediated Mcl-1 degradation in human HeLa cells assessed as relative abundance at 10 uM after 12 hrs by Western blot analysis (reference value: 1).
Experiment [20] concerns the target T1, Protein cereblon/Apoptosis regulator Bcl-2. Nature of the experiment: Induction of CRBN-mediated Bcl-2 degradation in human HeLa cells assessed as relative abundance at 3 uM after 12 hrs by Western blot analysis (reference value: 1).
The target is the same in experiment [21]. In words: Induction of CRBN-mediated Bcl-2 degradation in human HeLa cells assessed as relative abundance at 10 uM measured at 8 hrs by Western blot analysis (reference value: 1). The procedure, abridged: as §1
Experiment [22] addresses T2, Protein cereblon/Induced myeloid leukemia cell differentiation protein Mcl-1. Nature of the experiment: Induction of CRBN-mediated Mcl-1 degradation in human HeLa cells at 10 uM measured at 24 hrs by Western blot analysis relative to control. The procedure, abridged: as §1
Experiment [23] addresses T1, Protein cereblon/Apoptosis regulator Bcl-2. Nature of the experiment: Induction of CRBN-mediated Bcl-2 degradation in human HeLa cells assessed as relative abundance at 10 uM measured at 20 hrs by Western blot analysis (reference value: 1). The procedure, abridged:
as §1

Experiment [24] deals with T2, Protein cereblon/Induced myeloid leukemia cell differentiation protein Mcl-1. In words: Induction of CRBN-mediated Mcl-1 degradation in human HeLa cells assessed as relative abundance at 0.1 uM after 12 hrs by Western blot analysis (reference value: 1).
Experiment [25] has as its target T1, Protein cereblon/Apoptosis regulator Bcl-2. Nature of the experiment: Induction of CRBN-mediated Bcl-2 degradation in human HeLa cells assessed as relative abundance at 10 uM measured at 4 hrs by Western blot analysis (reference value: 1). The procedure, abridged:
as §1

The target is the same in experiment [26]. In words: Induction of CRBN-mediated Bcl-2 degradation in human HeLa cells by Western blot analysis.

Active and inactive are the calls of the source. The rule behind the calls is not given here.

The term DC50 denotes the concentration giving 50% degradation. Regarding `N#CC1=C(NCCC(=O)O)c2ccc(Sc3ccc(Br)cc3)c3cccc(c23)C1=O`, the fold change (FC) is 1.1 in [1]; 1.3 in [2]; 0.2 in experiment [3]; 1.1 in [4]; 1 in experiment [5]; 1.1 in experiment [7]. In addition, the fold change (FC) in experiment [8] was found to be 1.2; in experiment [9], 1.3; in [10] it was 1.1; in experiment [12], 0.5; in [13], 1; in experiment [14] it was 0.9. The fold change (FC) in experiment [15] was determined as 0.3; in [16], 1.1; in [17] it was 1; in [18] it was 0.8; in [19] it was 0.6; in [20], 1. For the same molecule, the fold change (FC) in experiment [21] worked out at 1.3; in experiment [23] it was 1.1; in experiment [24], 1; in [25] it was 1.2. Further, the outcome in experiment [6] was Active. Besides, the DC50 in experiment [11] came out at 3.6 µM. The same molecule came in with an Activity in experiment [22] of 80%.

As for `CN1C(=O)CCC(N2C(=O)c3cccc(NCCOCCOCCNC(=O)CCCCC(=O)NCCN4C(=O)c5cccc6c(Sc7ccc(Br)cc7)ccc(c56)C4=O)c3C2=O)C1=O` (stereo unspecified), the outcome in [26] was inactive.

Source of the values: ChEMBL document CHEMBL4321796, “Proteolysis Targeting Chimeras for the Selective Degradation of Mcl-1/Bcl-2 Derived from Nonselective Target Binding Ligands” (J Med Chem, 2019).
